Converted amounts (≈) assume the structure as drawn.
Key:
[1] = tested on: Corynebacterium glutamicum; test: Antibacterial activity against Corynebacterium glutamicum ATCC 13032 cultured in MHB medium assessed as no bacterial growth incubated at 20 degC for 24 hrs by microdilution susceptibility test; format: functional; details: ATCC 13032, 24 h
Outline: (§1)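 Broth microdilution per CLSI M07-A9 with modifications. Inoculum about 2.5–3 x 10⁴ cells/mL in Mueller-Hinton broth, mixed 1:1 with test derivative. DMSO stocks diluted in double-distilled water, final DMSO <1%. Incubation 24 h at 37 °C (20 °C for C. glutamicum). Growth and sterility controls included; oxytetracycline reference.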

[2] = tested on: Escherichia coli; test: Antibacterial activity against Escherichia coli ATCC 25922 cultured in MHB medium assessed as no bacterial growth incubated at 37 degC for 24 hrs by microdilution susceptibility test; format: functional; details: ATCC 25922, 24 h; outline: as §1
[3] = tested on: Pseudomonas aeruginosa; test: Antibacterial activity against Pseudomonas aeruginosa PA01 DSM 19880 (ATCC 15692) cultured in MHB medium assessed as no bacterial growth incubated at 37 degC for 24 hrs by microdilution susceptibility test; format: functional; details: PAO1 DSM 19880 (ATCC 15692); outline: as §1
[4] = tested on: Erythrocyte; test: Hemolytic activity against human RBC incubated for 1 hr; format: cell-based
Outline: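 Heparinized human blood washed three times in warm PBS and set to 10% hct. Erythrocytes at 1% v/v final, with compound in PBS (DMSO <1%), shaken 1 h at 37 °C and then centrifuged. Supernatant absorbance read at 405 and 545 nm after PBS background subtraction. Haemolysis taken relative to 1% Triton X-100. Three independent replicates, EC50 averaged.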

[5] = Selectivity index, ratio of EC50 for hemolytic activity against human RBC to MIC for antibacterial activity against Staphylococcus aureus ATCC 9144; format: toxicity; details: human red blood cells (RBC)
Outline: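 Selectivity index is the RBC haemolysis EC50 divided by the MIC against the E. coli or S. aureus reference strain.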

[6] = tested on: Staphylococcus aureus; test: Antibacterial activity against multidrug-resistant Staphylococcus aureus WIS cultured in MHB medium assessed as reduction in bacterial growth incubated for 24 hrs by microdilution susceptibility test; format: functional
Outline: (§2)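 Broth microdilution per CLSI M07-A9 (modified). Working solutions made from concentrated DMSO stocks kept at r.t., diluted in double-distilled water, final DMSO <1%. Inoculum 1–1.2 x 10⁶ cells/mL in Mueller-Hinton broth, mixed 1:1 with compound. 37 °C, 24 h, four parallels. Read as OD₆₀₀. Where precipitation left residual OD, the point of major OD decrease was taken as the inhibitory concentration.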

[7] = tested on: Staphylococcus aureus; test: Antibacterial activity against multidrug-resistant Staphylococcus aureus IHT 99040 cultured in MHB medium assessed as reduction in bacterial growth incubated for 24 hrs by microdilution susceptibility test; format: functional; details: IHT 99040, 24 h; outline: as §2
[8] = tested on: Enterococcus faecium; test: Antibacterial activity against multidrug-resistant Enterococcus faecium 50673722 cultured in BHIB medium assessed as reduction in bacterial growth incubated for 24 hrs by microdilution susceptibility test; format: functional; details: Enterococcus faecium, 50673722, 24 h
Outline: (§3)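 Enterococci grown in Brain Heart Infusion broth, otherwise broth microdilution per CLSI M07-A9 (modified). Concentrated DMSO stocks kept at r.t. and diluted in double-distilled water, final DMSO <1%. Inoculum 1–1.2 x 10⁶ cells/mL mixed 1:1 with compound. 37 °C, 24 h, four parallels. OD₆₀₀ read-out, lowest concentration with no growth.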

[9] = tested on: Enterococcus faecium; test: Antibacterial activity against multidrug-resistant Enterococcus faecium K36-18 cultured in BHIB medium assessed as reduction in bacterial growth incubated for 24 hrs by microdilution susceptibility test; format: functional; details: K36-18, 24 h; outline: as §3
[10] = tested on: Escherichia coli; test: Antibacterial activity against multidrug-resistant Escherichia coli 50639799 producing Verona integron encoded metallo beta-lactamse-29 cultured in MHB medium assessed as reduction in bacterial growth incubated for 24 hrs by microdilution susceptibility test; format: functional; details: Escherichia coli, 50639799, 24 h; outline: as §2
[11] = tested on: Escherichia coli; test: Antibacterial activity against multidrug-resistant Escherichia coli 50676002 producing New Delhi metallo-beta-lactamase-1 cultured in MHB medium assessed as reduction in bacterial growth incubated for 24 hrs by microdilution susceptibility test; format: functional; details: Escherichia coli, 50676002, 24 h; outline: as §2
[12] = tested on: Escherichia coli; test: Antibacterial activity against multidrug-resistant Escherichia coli 50857972 producing imipenem-type carbapenemase-26 cultured in MHB medium assessed as reduction in bacterial growth incubated for 24 hrs by microdilution susceptibility test; format: functional; details: Escherichia coli, 50857972, 24 h; outline: as §2
[13] = tested on: Pseudomonas aeruginosa; test: Antibacterial activity against multidrug-resistant Pseudomonas aeruginosa K34-73 producing Verona integron encoded metallo beta-lactamse-4 cultured in MHB medium assessed as reduction in bacterial growth incubated for 24 hrs by microdilution susceptibility test; format: functional; details: K34-73, 24 h; outline: as §2
[14] = tested on: Pseudomonas aeruginosa; test: Antibacterial activity against multidrug-resistant Pseudomonas aeruginosa K44-24 producing imipenem-type carbapenemase-14 cultured in MHB medium assessed as reduction in bacterial growth incubated for 24 hrs by microdilution susceptibility test; format: functional; details: K44-24, 24 h; outline: as §2
[15] = tested on: Pseudomonas aeruginosa; test: Antibacterial activity against multidrug-resistant Pseudomonas aeruginosa 50692172 producing New Delhi metallo-beta-lactamase-1 cultured in MHB medium assessed as reduction in bacterial growth incubated for 24 hrs by microdilution susceptibility test; format: functional; details: Pseudomonas aeruginosa, 50692172, 24 h; outline: as §2
[16] = tested on: Pseudomonas aeruginosa; test: Antibacterial activity against multidrug-resistant Pseudomonas aeruginosa 50692520 producing Verona integron encoded metallo beta-lactamse cultured in MHB medium assessed as reduction in bacterial growth incubated for 24 hrs by microdilution susceptibility test; format: functional; details: Pseudomonas aeruginosa, 50692520, 24 h; outline: as §2
[17] = tested on: Klebsiella pneumoniae; test: Antibacterial activity against multidrug-resistant Klebsiella pneumoniae K47-25 producing carbapenemase-2 cultured in MHB medium assessed as reduction in bacterial growth incubated for 24 hrs by microdilution susceptibility test; format: functional; details: K47-25, 24 h; outline: as §2
[18] = tested on: Klebsiella pneumoniae; test: Antibacterial activity against multidrug-resistant Klebsiella pneumoniae 50531633 producing New Delhi metallo-beta-lactamase-1 and oxcillinase-181 cultured in MHB medium assessed as reduction in bacterial growth incubated for 24 hrs by microdilution susceptibility test; format: functional; details: Klebsiella pneumoniae, 50531633, 24 h; outline: as §2
[19] = tested on: Klebsiella pneumoniae; test: Antibacterial activity against multidrug-resistant Klebsiella pneumoniae 50667959 producing Verona integron encoded metallo beta-lactamse-1 cultured in MHB medium assessed as reduction in bacterial growth incubated for 24 hrs by microdilution susceptibility test; format: functional; details: Klebsiella pneumoniae, 50667959, 24 h; outline: as §2
[20] = tested on: Acinetobacter baumannii; test: Antibacterial activity against multidrug-resistant Acinetobacter baumannii K12-21 producing oxcillinase-58 cultured in MHB medium assessed as reduction in bacterial growth incubated for 24 hrs by microdilution susceptibility test; format: functional; details: K12-21, 24 h; outline: as §2
[21] = tested on: Acinetobacter baumannii; test: Antibacterial activity against multidrug-resistant Acinetobacter baumannii K44-35 producing oxcillinase-23 cultured in MHB medium assessed as reduction in bacterial growth incubated for 24 hrs by microdilution susceptibility test; format: functional; details: K44-35, 24 h; outline: as §2
[22] = tested on: Acinetobacter baumannii; test: Antibacterial activity against multidrug-resistant Acinetobacter baumannii K47-42 producing oxcillinase-23 cultured in MHB medium assessed as reduction in bacterial growth incubated for 24 hrs by microdilution susceptibility test; format: functional; details: K47-42, 24 h; outline: as §2
[23] = tested on: Acinetobacter baumannii; test: Antibacterial activity against multidrug-resistant Acinetobacter baumannii K55-13 producing oxcillinase-24 cultured in MHB medium assessed as reduction in bacterial growth incubated for 24 hrs by microdilution susceptibility test; format: functional; details: K55-13, 24 h; outline: as §2

Row | SMILES | MIC [1] | MIC [2] | MIC [3] | EC50 [4] | selectivity ratio [5] | MIC [6] | MIC [7] | MIC [8] | MIC [9] | MIC [10] | MIC [11] | MIC [12] | MIC [13] | MIC [14] | MIC [15] | MIC [16] | MIC [17] | MIC [18] | MIC [19] | MIC [20] | other results
1 | NCCNCC(CN)(Cc1ccccc1Br)Cc1ccccc1Br | 2 µg/mL (≈ 4.39 µM) | 16 µg/mL (≈ 35.1 µM) | 16 µg/mL (≈ 35.1 µM) | 209 µg/mL (≈ 459 µM) | 13 | 8 µg/mL (≈ 17.6 µM) | 8 µg/mL (≈ 17.6 µM) | 16 µg/mL (≈ 35.1 µM) | 16 µg/mL (≈ 35.1 µM) | 16 µg/mL (≈ 35.1 µM) | 16 µg/mL (≈ 35.1 µM) | 16 µg/mL (≈ 35.1 µM) | 32 µg/mL (≈ 70.3 µM) | 32 µg/mL (≈ 70.3 µM) | 32 µg/mL (≈ 70.3 µM) | 16 µg/mL (≈ 35.1 µM) | 16 µg/mL (≈ 35.1 µM) | 16 µg/mL (≈ 35.1 µM) | 16 µg/mL (≈ 35.1 µM) | 16 µg/mL (≈ 35.1 µM) | MIC [21]: 16 µg/mL (≈ 35.1 µM); MIC [22]: 16 µg/mL (≈ 35.1 µM); MIC [23]: 16 µg/mL (≈ 35.1 µM)
2 | NCCNCC(CN)(Cc1cc(Br)cc(Br)c1)Cc1cc(Br)cc(Br)c1 | 1 µg/mL (≈ 1.63 µM) | 4 µg/mL (≈ 6.52 µM) | 4 µg/mL (≈ 6.52 µM) | 24 µg/mL (≈ 39.1 µM) | 12 | 8 µg/mL (≈ 13 µM) | 8 µg/mL (≈ 13 µM) | 4 µg/mL (≈ 6.52 µM) | 8 µg/mL (≈ 13 µM) | 8 µg/mL (≈ 13 µM) | 8 µg/mL (≈ 13 µM) | 8 µg/mL (≈ 13 µM) | 16 µg/mL (≈ 26.1 µM) | 16 µg/mL (≈ 26.1 µM) | 32 µg/mL (≈ 52.2 µM) | 32 µg/mL (≈ 52.2 µM) | 8 µg/mL (≈ 13 µM) | 8 µg/mL (≈ 13 µM) | 16 µg/mL (≈ 26.1 µM) | 16 µg/mL (≈ 26.1 µM) | MIC [21]: 8 µg/mL (≈ 13 µM); MIC [22]: 16 µg/mL (≈ 26.1 µM); MIC [23]: 8 µg/mL (≈ 13 µM)
3 | NCCNC(=O)C(CN)(Cc1ccc(C(F)(F)F)cc1)Cc1ccc(C(F)(F)F)cc1 | 4 µg/mL (≈ 8.94 µM) | 16 µg/mL (≈ 35.8 µM) | 32 µg/mL (≈ 71.5 µM) | 289 µg/mL (≈ 646 µM) | 36 | > 32 µg/mL | > 32 µg/mL | 16 µg/mL (≈ 35.8 µM) | 16 µg/mL (≈ 35.8 µM) | > 32 µg/mL | > 32 µg/mL | 32 µg/mL (≈ 71.5 µM) | > 32 µg/mL | > 32 µg/mL | > 32 µg/mL | > 32 µg/mL | > 32 µg/mL | 32 µg/mL (≈ 71.5 µM) | 32 µg/mL (≈ 71.5 µM) | > 32 µg/mL | MIC [21]: > 32 µg/mL; MIC [22]: > 32 µg/mL; MIC [23]: > 32 µg/mL
